The nature of data set [1]: Equilibrium constant (K3) of the compound. The class given is ADME. The procedure, abridged: (§1)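 Stepwise macroscopic protonation constants measured over pH 2.5–10, where each phosphate has one titratable proton. Observed NMR chemical shifts were treated as weighted averages of the shifts of the protonated and deprotonated species.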
The nature of data set [2]: Equilibrium constant (K1) of the compound. In kind it is ADME. The gist of the method: as §1
Data set [3] in a line: Equilibrium constant (K2) of the compound. In kind it is ADME. The gist of the method:
as §1

Data set [4] addresses Inositol 1,4,5-trisphosphate-gated calcium channel ITPR3 (Bos taurus, UniProt Q8WN95). In words: Binding affinity against Inositol 1,4,5-trisphosphate receptor on bovine adrenal cortex microsomes.
The nature of data set [5]: Equilibrium constant (K4) of the compound. In kind it is ADME. The procedure, abridged:
as §1

Results on six compounds are retold here after ChEMBL document CHEMBL1132480, “Synthesis, acid-base behavior, and binding properties of 6-modified myo-inositol 1,4,5-tris(phosphate)s” (J Med Chem, 1999).

The structures appear in SMILES notation.

Sequence of Inositol 1,4,5-trisphosphate-gated calcium channel ITPR3 (Q8WN95 whole entry): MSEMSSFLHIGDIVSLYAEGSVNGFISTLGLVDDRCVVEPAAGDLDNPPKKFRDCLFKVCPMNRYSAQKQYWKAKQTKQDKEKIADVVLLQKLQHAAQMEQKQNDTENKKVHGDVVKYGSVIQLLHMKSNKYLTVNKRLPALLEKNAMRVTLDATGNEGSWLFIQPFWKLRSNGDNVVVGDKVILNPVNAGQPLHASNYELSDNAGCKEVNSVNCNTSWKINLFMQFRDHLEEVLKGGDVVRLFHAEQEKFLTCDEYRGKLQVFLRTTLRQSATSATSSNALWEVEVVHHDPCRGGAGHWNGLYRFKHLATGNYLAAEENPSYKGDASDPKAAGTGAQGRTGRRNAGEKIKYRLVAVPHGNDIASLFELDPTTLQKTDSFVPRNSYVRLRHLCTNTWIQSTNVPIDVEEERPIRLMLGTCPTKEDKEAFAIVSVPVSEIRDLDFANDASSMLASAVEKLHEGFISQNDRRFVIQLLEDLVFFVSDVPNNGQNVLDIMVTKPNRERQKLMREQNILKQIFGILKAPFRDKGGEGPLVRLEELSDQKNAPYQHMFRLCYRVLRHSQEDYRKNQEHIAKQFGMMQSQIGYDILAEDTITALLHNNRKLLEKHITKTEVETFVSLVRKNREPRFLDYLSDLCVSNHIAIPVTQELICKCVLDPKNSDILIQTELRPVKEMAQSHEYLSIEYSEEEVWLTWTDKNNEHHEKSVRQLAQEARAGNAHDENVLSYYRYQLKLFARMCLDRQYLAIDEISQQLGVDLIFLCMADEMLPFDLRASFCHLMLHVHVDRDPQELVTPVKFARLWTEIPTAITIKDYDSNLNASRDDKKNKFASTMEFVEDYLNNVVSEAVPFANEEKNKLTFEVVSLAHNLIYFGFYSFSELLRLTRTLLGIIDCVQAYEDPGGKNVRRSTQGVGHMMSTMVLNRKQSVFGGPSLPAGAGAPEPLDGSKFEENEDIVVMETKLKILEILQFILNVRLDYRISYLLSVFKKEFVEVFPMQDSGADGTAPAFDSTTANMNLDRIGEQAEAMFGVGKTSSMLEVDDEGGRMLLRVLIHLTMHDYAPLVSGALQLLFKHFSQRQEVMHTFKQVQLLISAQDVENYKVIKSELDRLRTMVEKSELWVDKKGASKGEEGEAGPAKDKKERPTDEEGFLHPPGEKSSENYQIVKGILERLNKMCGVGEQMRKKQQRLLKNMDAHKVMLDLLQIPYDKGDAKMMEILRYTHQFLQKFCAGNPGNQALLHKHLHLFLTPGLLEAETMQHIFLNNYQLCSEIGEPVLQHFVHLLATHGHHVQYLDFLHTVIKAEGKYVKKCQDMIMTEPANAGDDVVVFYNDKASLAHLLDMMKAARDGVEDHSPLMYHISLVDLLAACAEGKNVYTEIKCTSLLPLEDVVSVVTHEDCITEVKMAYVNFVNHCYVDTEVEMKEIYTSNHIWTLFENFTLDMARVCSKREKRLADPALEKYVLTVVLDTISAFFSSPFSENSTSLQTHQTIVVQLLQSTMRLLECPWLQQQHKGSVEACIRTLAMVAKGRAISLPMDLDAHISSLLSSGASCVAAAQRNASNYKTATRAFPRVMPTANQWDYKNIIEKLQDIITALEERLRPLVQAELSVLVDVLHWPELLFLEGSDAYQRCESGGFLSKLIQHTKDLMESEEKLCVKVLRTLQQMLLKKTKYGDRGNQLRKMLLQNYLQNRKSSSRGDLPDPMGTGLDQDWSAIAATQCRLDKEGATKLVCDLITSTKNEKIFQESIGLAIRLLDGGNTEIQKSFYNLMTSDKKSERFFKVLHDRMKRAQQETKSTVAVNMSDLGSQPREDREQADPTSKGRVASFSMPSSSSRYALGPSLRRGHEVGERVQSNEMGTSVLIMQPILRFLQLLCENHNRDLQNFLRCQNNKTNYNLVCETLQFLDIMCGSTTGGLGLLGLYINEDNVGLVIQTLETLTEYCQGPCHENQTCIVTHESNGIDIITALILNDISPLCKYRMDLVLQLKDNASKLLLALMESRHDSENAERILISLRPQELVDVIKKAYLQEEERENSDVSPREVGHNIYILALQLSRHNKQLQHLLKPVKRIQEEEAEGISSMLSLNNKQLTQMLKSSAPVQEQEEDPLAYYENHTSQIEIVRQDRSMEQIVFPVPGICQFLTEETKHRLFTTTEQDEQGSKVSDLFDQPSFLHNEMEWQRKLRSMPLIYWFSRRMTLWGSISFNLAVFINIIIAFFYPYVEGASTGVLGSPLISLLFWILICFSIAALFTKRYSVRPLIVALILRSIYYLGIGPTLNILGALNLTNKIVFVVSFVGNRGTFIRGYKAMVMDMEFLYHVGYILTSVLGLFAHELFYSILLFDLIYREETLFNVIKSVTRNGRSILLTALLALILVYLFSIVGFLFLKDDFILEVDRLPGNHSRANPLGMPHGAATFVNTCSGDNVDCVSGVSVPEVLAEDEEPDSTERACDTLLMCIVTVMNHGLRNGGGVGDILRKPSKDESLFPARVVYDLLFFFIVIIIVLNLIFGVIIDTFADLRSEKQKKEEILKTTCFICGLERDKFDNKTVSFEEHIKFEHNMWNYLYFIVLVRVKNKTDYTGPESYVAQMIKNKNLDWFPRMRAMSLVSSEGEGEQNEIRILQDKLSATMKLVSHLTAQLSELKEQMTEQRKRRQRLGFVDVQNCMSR

On to `O=P(O)(O)O[C@@H]1[C@H](O)[C@H](O)[C@@H](OP(=O)(O)O)[C@H](OP(=O)(O)O)[C@H]1O` [INS(1,4,5)P3], for which the “Log K3” value in data set [1] came to 5.31. For the same compound, the “Log K1” value in data set [2] was determined as 7.85. Also, the “Log K2” value in data set [3] is 6.4.
By IC50 is commonly meant the point on the concentration scale where inhibition reaches its midpoint. As for `O=P(O)(O)O[C@@H]1CC[C@@H](OP(=O)(O)O)[C@H](OP(=O)(O)O)C1`, the IC50 in data set [4] is 3900 nM.
Turning to `O=P(O)(O)O[C@@H]1[C@H](O)[C@H](O)[C@@H](OP(=O)(O)O)[C@H](OP(=O)(O)O)[C@H]1F`, in data set [1], the “Log K3” value came out at 5.56. Moreover, the “Log K1” value in data set [2] is 8.76. Besides, in data set [3], the “Log K2” value stood at 6.64. In addition, the IC50 in data set [4] was determined as 2000 nM.
In the case of `N[C@@H]1[C@@H](OP(=O)(O)O)[C@H](OP(=O)(O)O)[C@@H](O)[C@@H](O)[C@H]1OP(=O)(O)O`, in data set [1], the “Log K3” value is 5.58. Further, in data set [2], the “Log K1” value is listed as 10.69. For the same compound, the “Log K2” value in data set [3] came to 7.35. For the same compound, in data set [5], the “Log K4” value was determined as 4.62. For the same compound, the IC50 in data set [4] turned out to be 5000 nM.
Consider `O=P(O)(O)O[C@@H]1[C@@H](O)[C@@H](O)[C@@H](OP(=O)(O)O)C[C@H]1OP(=O)(O)O`, for which, in data set [1], the “Log K3” value is listed as 5.53. Further, in data set [2], the “Log K1” value was 8.3. Further, in data set [3], the “Log K2” value was 6.65. Also, the IC50 in data set [4] is 1000 nM.
For the compound `O=P(O)(O)O[C@@H]1[C@H](O)[C@H](O)[C@@H](OP(=O)(O)O)[C@H](OP(=O)(O)O)[C@@H]1O`, the “Log K3” value in data set [1] was found to be 5.4. The “Log K1” value in data set [2] stood at 8.01. The “Log K2” value in data set [3] was 6.39.
